In ChEMBL document CHEMBL1136128, “3-(2-Benzyloxyphenyl)isoxazoles and isoxazolines: synthesis and evaluation as CFTR activators” (Bioorg Med Chem Lett, 2003):

Key:
[1] = substrate: COC(=O)C1CC(c2cc(Br)ccc2OCc2ccc(OC)cc2)=NO1; experiment: (§1) Vmax (maximal I influx) of compound against CFTR (cystic fibrosis transmembrane conductance regulator) in rat was determined
How it was run: (§2)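 Cells stably co-expressing human wild-type CFTR and YFP-H148Q were grown to confluence in 96-well plates and washed in PBS. Compounds were added from DMSO stocks, with full dose–responses run. A 100 mM inward iodide gradient was applied at 37 °C. Iodide influx was taken from the slope of the YFP fluorescence time course. Kd and Vmax (mM/s) are means of three or more experiments.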

[2] = substrate: COC(=O)C1CC(c2ccccc2OCc2ccc(Br)cc2)=NO1; experiment: as §1; how it was run: as §2
[3] = substrate: COC(=O)C1CC(c2ccccc2OCc2ccc(OC)cc2)=NO1; experiment: as §1; how it was run: as §2
[4] = substrate: COC(=O)C1CC(c2ccccc2OCc2cccc(OC)c2)=NO1; experiment: as §1; how it was run: as §2
[5] = substrate: COC(=O)c1cc(-c2ccccc2OCc2ccc(Br)cc2)no1; experiment: as §1; how it was run: as §2
[6] = substrate: COC(=O)c1onc(-c2ccccc2OCc2ccc(Br)cc2)c1C(=O)OC; experiment: as §1; how it was run: as §2
[7] = substrate: COc1ccc(COc2ccc(Br)cc2-c2cc(CO)on2)cc1; experiment: as §1; how it was run: as §2
[8] = substrate: COc1ccc(COc2ccccc2-c2cc(CCO)on2)cc1; experiment: as §1; how it was run: as §2
[9] = substrate: COc1ccc(COc2ccccc2-c2cc(CO)on2)cc1; experiment: as §1; how it was run: as §2
[10] = substrate: COc1ccc(COc2ccccc2C2=NOC(CCl)C2)cc1; experiment: as §1; how it was run: as §2
[11] = substrate: COc1ccc(COc2ccccc2C2=NOC(CO)C2)cc1; experiment: as §1; how it was run: as §2
[12] = substrate: COc1cccc(COc2ccccc2-c2cc(CCO)on2)c1; experiment: as §1; how it was run: as §2
[13] = substrate: COc1cccc(COc2ccccc2-c2cc(CO)on2)c1; experiment: as §1; how it was run: as §2
[14] = substrate: COc1cccc(COc2ccccc2C2=NOC(CCl)C2)c1; experiment: as §1; how it was run: as §2
[15] = substrate: COc1cccc(COc2ccccc2C2=NOC(CO)C2)c1; experiment: as §1; how it was run: as §2
[16] = substrate: ClCc1cc(-c2ccccc2OCc2ccc(Br)cc2)no1; experiment: as §1; how it was run: as §2
[17] = substrate: OCCc1cc(-c2ccccc2OCc2ccc(Br)cc2)no1; experiment: as §1; how it was run: as §2
[18] = substrate: OCc1cc(-c2ccccc2OCc2ccc(Br)cc2)no1; experiment: as §1; how it was run: as §2

B1: Cystic fibrosis transmembrane conductance regulator (Rattus norvegicus), P34158 (protein)
chain: MQKSPLEKASFISKLFFSWTTPILRKGYRHHLELSDIYQAPSSDSADHLSEKLEREWDREQASKKKPQLIHALRRCFVWRFVFYGVLLYLGEVTKAVQPVLLGRIIASYDPDNTEERSIAIYLGIGLCLLFIVRTLLLHPAIFGLHHIGMQMRIAMFSLIYKKTLKLSSRVLDKISIGQLISLLSNNLNKFDEGLALAHFIWIAPLQVVLLMGLLWDLLQFSAFCGLGLLIVLVIFQAILGKMMVKYRDKRAAKINERLVITSEVIDNIYSVKAYCWESAMEKIIESLREEELKMTRRSAYMRFFTSSAFFFSGFFVVFLSVLPYTVINGIVLRKIFTTISFCIVLRMSVTRQFPTAVQIWYDSLGMIRKIQDFLQTQEYKVLEYNLMFTGLVMENVTAFWEEGFQELLEKVQLNNDDRKTSNGENHLSFSHLCLVGNPVLKNINLNIKKGEMLAITGSTGAGKTSLLMLILGELEASEGIIKHSGRVSFSSQISWIMPGTIKENIIFGVSYDEYRYKSVVKACQLQEDITKFAEQDNTVLGEGGVTLSGGQRARISLARAVYKDADLYLLDSPFGYLDVLTEEQIFESCVCKLMASKTRILVTSKMEQLKKADKILILHEGSSYFYGTFSELQSLRPDFSSKLMGYDTFDQFTEERRSSILTETLRRFSVDDASTTWNKAKQSFRQTGEFGEKRKNSILSSFSSVKKISIVQKTPLSIEGESDDLQERRLSLVPDSEHGEAALPRSNMITAGPTFPGRRRQSVLDLMTFTPSSVSSSLQRTRASIRKISLAPRISLKEEDIYSRRLSQDSTLNITEEINEEDLKECFFDDMVKIPTVTTWNTYLRYFTLHRGLFAVLIWCVLVFLVEVAASLFVLWLLKNNPVNGGNNGTKIANTSYVVVITSSSFYYIFYIYVGVADTLLALSLFRGLPLVHTLITASKILHRKMLHSILHAPMSTFNKLKAGGILNRFSKDIAILDDFLPLTIFDFIQLLFIVVGAIIVVSALQPYIFLATVPGLAVFILLRAYFLHTSQQLKQLESEGRSPIFTHLVTSLKGLWTLRAFRRQTYFETLFHKALNLHTANWFMYLATLRWFQMRIDMIFVLFFIVVTFISILTTGEGEGTTGIILTLAMNIMSTLQWAVNSSIDTDSLMRSVSRVFKFIDIQTEESICTKIMKELHSEDSPNALVIKNEHVKKCDTWPSGGEMVVKDLTVKYVDDGNAILENISFSISPGQRVGLLGRTGSGKSTLLSAFLRMLNIKGEIQIDGVSWNSMTLQEWRKAFGVITQKVFIFSGTFRQNLDPNGKWRDEEIWKVADQVGLKSVIEQFPGQLNFTLVDGGYVLSHGHKQLMCLARSVLSKAKIILLDEPSANLDPITYQVIRRVLRQAFAGCTVVLCEHRIEAMLDCQRFLVIEQGNVWQYESLQALLSEKSVFQRALSSSEKMKLFHGRHSSKQKPRTQITAVKEETEEEVQETRL
Vmax [1]: 1.04 mM/s
Vmax [2]: 0.81 mM/s
Vmax [3]: 1.13 mM/s
Vmax [4]: 1.08 mM/s
Vmax [5]: 1.01 mM/s
Vmax [6]: 0.97 mM/s
Vmax [7]: 1.03 mM/s
Vmax [8]: 1.05 mM/s
Vmax [9]: 1.06 mM/s
Vmax [10]: 1.2 mM/s
Vmax [11]: 1.07 mM/s
Vmax [12]: 0.94 mM/s
Vmax [13]: 1.04 mM/s
Vmax [14]: 1.02 mM/s
Vmax [15]: 0.99 mM/s
Vmax [16]: 1.02 mM/s
Vmax [17]: 1.02 mM/s
Vmax [18]: 1.06 mM/s
